Measurements reported in ChEMBL document CHEMBL1909507, “Substituted phenyl 4-(2-oxoimidazolidin-1-yl)benzenesulfonamides as antimitotics. Antiproliferative, antiangiogenic and antitumoral activity, and quantitative structure-activity relationships” (Eur J Med Chem, 2011).
pIC50: −log10 of the molar value.

Key:
Format in all cases: functional, cell-based
HT-29 = experiment: Antiproliferative activity against human HT-29 cells after 48 hrs by SRB assay; conditions: HT-29, 48 h
Method in brief: (§1)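 Adherent cells were seeded per line (e.g. HT-29 5000, M21 3500, MCF7 7500, CHO and CHO-VV 3-2 and CHO-TAX 5-6 1000 cells/well) and grown 24 h at 37 °C, 5% CO₂. DMSO-solubilized drug was diluted in medium and added at 1000–0.98 nM for 48 h. Cells were fixed with cold 10% TCA and stained with 0.1% sulforhodamine B, with absorbance read at 530–565 nm.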

M21 = experiment: Antiproliferative activity against human M21 cells after 48 hrs by SRB assay; conditions: M21, 48 h; method in brief: as §1
MCF7 = experiment: Antiproliferative activity against human MCF7 cells after 48 hrs by SRB assay; conditions: MCF7, 48 h; method in brief: as §1

SMILES	pIC50 (HT-29)	pIC50 (M21)	pIC50 (MCF7)
COc1ccc(NS(=O)(=O)c2ccc(N3CCNC3=O)cc2)cc1OC	6.28	6.47	6.21
CC(C)(C)c1ccc(NS(=O)(=O)c2ccc(N3CCNC3=O)cc2)cc1	< 6.00	< 6.00	< 6.00
CCCCOc1ccc(NS(=O)(=O)c2ccc(N3CCNC3=O)cc2)cc1	6.20	6.24	6.06
CCc1ccccc1NS(=O)(=O)c1ccc(N2CCNC2=O)cc1	6.62	6.74	6.46
CC(C)(C)c1cc(NS(=O)(=O)c2ccc(N3CCNC3=O)cc2)cc(C(C)(C)C)c1	< 6.00	< 6.00	< 6.00
Cc1ccccc1NS(=O)(=O)c1ccc(N2CCNC2=O)cc1	6.70	6.82	6.55
O=C1NCCN1c1ccc(S(=O)(=O)Nc2ccc(C3CCCCC3)cc2)cc1	< 6.00	< 6.00	< 6.00
CCCCc1ccc(NS(=O)(=O)c2ccc(N3CCNC3=O)cc2)cc1	6.21	6.35	6.11
COc1ccc(NS(=O)(=O)c2ccc(N3CCNC3=O)cc2)cc1	6.10	6.24	< 6.00
N#CCc1ccc(NS(=O)(=O)c2ccc(N3CCNC3=O)cc2)cc1	< 6.00	< 6.00	< 6.00
Cc1ccc(NS(=O)(=O)c2ccc(N3CCNC3=O)cc2)c(C)c1	6.74	6.82	6.64
Cc1ccc(NS(=O)(=O)c2ccc(N3CCNC3=O)cc2)cc1C	6.64	7.03	6.64
CCc1ccc(NS(=O)(=O)c2ccc(N3CCNC3=O)cc2)cc1	6.18	6.32	6.09
COc1ccccc1NS(=O)(=O)c1ccc(N2CCNC2=O)cc1	6.26	6.52	6.11
O=C1NCCN1c1ccc(S(=O)(=O)Nc2ccc3c(c2)OCO3)cc1	6.55	6.72	6.34
O=C1NCCN1c1ccc(S(=O)(=O)Nc2ccc3c(c2)Cc2ccccc2-3)cc1	6.35	6.43	6.32
CCCCCc1ccc(NS(=O)(=O)c2ccc(N3CCNC3=O)cc2)cc1	6.00	6.06	< 6.00
O=C1NCCN1c1ccc(S(=O)(=O)Nc2ccc(OC(F)F)cc2)cc1	6.19	6.39	6.12
